We go through one compound from ChEMBL document CHEMBL4402562, “Discovery of Novel Peptidomimetic Boronate ClpP Inhibitors with Noncanonical Enzyme Mechanism as Potent Virulence Blockers in Vitro and in Vivo” (J Med Chem, 2020).

≈ marks a conversion by molar mass, not a printed value. Calls of active or inactive are those of the source. The calls are words filed in the database; no cut-off is given here.

Data set [1] can be described thus: Induction of hemolysis in sheep erythrocytes by measuring hemoglobin release incubated for 15 mins. It counts as cell-based, Ovis aries, Erythrocyte. Summed up:
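Serially diluted compound mixed directly with 2% sheep erythrocytes in 10 mM Tris pH 7.4, 0.9% NaCl. Buffer served as negative and water as positive control. After 1,500 rpm, 15 min spin, released hemoglobin read at 545 nm. Three experiments, triplicate tubes.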

Data set [2] can be described thus: Cytotoxicity in human HeLa cells assessed as reduction in cell viability incubated for 24 hrs by MTT assay. It counts as cell-based. The gist of the method: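 MTT assay. HeLa (3×10^3 cells) or HepG2 (4×10^3 cells) seeded in DMEM and grown 24 h, then given compound for a further 24 h. Absorbance read at 570 nm against DMSO wells. GI50 from dose-response fit; three experiments, triplicate wells.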

Data set [3] has as its target T1, ATP-dependent Clp protease proteolytic subunit (Staphylococcus aureus (strain NCTC 8325)) (UniProt Q2G036).
T1 sequence (whole entry): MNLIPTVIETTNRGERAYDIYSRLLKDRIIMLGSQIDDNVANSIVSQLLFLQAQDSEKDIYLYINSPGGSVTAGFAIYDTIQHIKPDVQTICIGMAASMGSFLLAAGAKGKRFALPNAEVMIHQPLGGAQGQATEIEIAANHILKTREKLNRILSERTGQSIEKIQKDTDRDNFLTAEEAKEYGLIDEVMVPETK
As to the kind of experiment: Inhibition of N-terminal His6-sumo-tagged full length Staphylococcus aureus ClpP expressed in Escherichia coli […] assessed as enzyme activity recovery level at 20-fold molar excess pre-incubated for 10 mins before Suc-LY-AMC addition and measured after 1 hr followed by dialysis up to 72 hrs by fluorescence based assay relative to control. Details: scale not given: the % may be the effect or the level left. Summed up: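 ClpP (1 μM, 100 mM Hepes pH 7.0, 100 mM NaCl) incubated 1 h at RT with 20-fold molar excess inhibitor or DMSO. Dialyzed at 4 °C, buffer changed after 6 h and then every 24 h. Aliquots assayed for peptidase activity with Suc-LY-AMC. Thrice, single sample.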

Data set [4] can be described thus: Inhibition of Staphylococcus aureus ClpXP expressed in Escherichia coli […] using FITC-casein substrate in presence of ATP-regenerating system incubated for 50 mins by fluorescence based assay. Summed up: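 3.6 μM SaClpP with 3 μM SaClpX in 25 mM Hepes pH 7.5, 20 mM MgCl2, 30 mM KCl, 0.03% Tween 20, 10% glycerol, 2 mM DTT. ATP regeneration: 4 mM ATP, 20 U/mL creatine kinase, 16 mM creatine phosphate. FITC-casein 0.048 mg/mL, 494/521 nm for 50 min; slope 300–1200 s vs DMSO. Thrice, triplicate wells.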

Data set [5] is described as follows: Inhibition of Pseudomonas aeruginosa ClpP1 expressed in Escherichia coli […] pre-incubated for 10 mins before Suc-LY- AMC addition and measured after 1 hr by fluorescence based assay relative to control. The gist of the method: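 PaClpP1 (0.5 μM monomer) in 25 mM Tris-Cl pH 7.5, 150 mM NaCl. Preincubated 10 min at RT with inhibitor, two-fold dilutions over 8 steps from 50 μM. Then 50 μM Suc-LY-AMC, 380/440 nm for 1 h at 37 °C, slopes normalized to DMSO. Thrice, triplicate wells.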

Data set [6] relates to Staphylococcus aureus. Nature of the data set: Growth inhibition of methicillin-resistant Staphylococcus aureus ATCC 33591 up to 64 uM incubated for 18 hrs by broth microdilution method. The class given is functional, organism-based. The gist of the method:
(§1)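 MRSA ATCC 33591 at ~5×10⁵ CFU/mL in MHB with graded compound concentrations vs DMSO; OD600 growth curves over 18 h; three experiments, triplicate wells. MIC by CLSI broth microdilution in CAMHB, 0.5-256 µg/mL, 18 h at 37 °C, lowest concentration with no visible growth.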
For orientation: In broth dilution the organism is exposed to a series of concentrations in liquid medium.

Data set [7] concerns the target T1, ATP-dependent Clp protease proteolytic subunit (Staphylococcus aureus (strain NCTC 8325)). Nature of the data set: Inhibition of ClpP in wild type Staphylococcus aureus NCTC8325 assessed as reduction in bacteria-induced hemolysis of sheep erythrocytes by measuring hemoglobin release incubated for 15 mins. The gist of the method:
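S. aureus strains grown overnight in MHB, diluted to OD600 0.05, then grown at 37 °C to OD600 ~0.6. Serially diluted inhibitor or DMSO added for 8 h more growth. Supernatant mixed 1:1 with 5% sheep erythrocytes, spun 1,500 rpm for 15 min, hemoglobin read at 545 nm. EC50 by nonlinear fit; thrice, triplicate tubes.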

Data set [8] deals with Staphylococcus aureus. Nature of the data set: Growth inhibition of methicillin-resistant Staphylococcus aureus ATCC 33591 incubated for 18 hrs by broth microdilution method. To be noted: ATCC 33591, 18 h. The class given is functional. The gist of the method: as §1
Data set [9] deals with Staphylococcus aureus. Nature of the data set: Inhibition of virulence-related genes expression in methicillin-resistant Staphylococcus aureus ATCC 33591 assessed as reduction in hla expression at 4 to 16 uM by qPCR analysis relative to control. It counts as functional, organism-based. Summed up:
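Total RNA from 2×10⁸ CFU treated MRSA by liquid-nitrogen freeze-thaw and TRIzol; qPCR relative to gyrB endogenous control; three experiments, triplicate wells.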
Background: Real-time PCR tracks product formation cycle by cycle.

A short description of data set [10]: Toxicity in BALB/c mouse model of skin abscess infected with methicillin-resistant Staphylococcus aureus ATCC 33591 assessed as induction of adverse effects at 1.5 to 3 mg/kg injected into shaved area of skin once daily for 4 days measured every day. The class given is organism-based. To be noted: in vivo, other, 96 h. Summed up: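 Female BALB/c mice, 6-8 weeks, n=5 per group, backs shaved and depilated 1 day before; 50 µL subcutaneous 1.7 × 10⁹ CFU/mL MRSA ATCC 33591. From 6 h post-infection, 40 µL vehicle, vancomycin 3 mg/kg, or compound 1.5 or 3 mg/kg injected at infection site once daily for 4 days; weight recorded daily. Skin homogenised in saline 12 h after last dose, plated on LB agar 37 °C ≥16 h; log10 CFU/abscess; t-test.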

Data set [11] is described as follows: Toxicity in BALB/c mouse model of skin abscess infected with methicillin-resistant Staphylococcus aureus ATCC 33591 assessed as effect on alkaline phosphatase levels at 1.5 to 3 mg/kg injected into shaved area of skin once daily for 4 days. It counts as organism-based. To be noted: in vivo, other, 96 h. The gist of the method:
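Infected BALB/c mice (n=5/group) dosed 1.5 or 3 mg/kg into the infected skin once daily for 4 days; blood collected on day 4 and day 14, centrifuged 3,500 rpm 15 min, serum biochemistry analysed.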

Data set [12] deals with Staphylococcus aureus. As to the kind of experiment: Antivirulence activity against methicillin-resistant Staphylococcus aureus ATCC 33591 infected in BALB/c mouse model of skin abscess assessed as reduction in severe alveolar destruction at 1.5 to 3 mg/kg injected into shaved area of skin once daily for 4 days measured after 12 hrs post last dose by hematoxylin and eosin staining based optical microscopy. It counts as functional, organism-based. Summed up:
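Same MRSA ATCC 33591 skin-abscess model in female BALB/c mice (n=5/group), 40 µL compound at 1.5 or 3 mg/kg injected into the infected shaved skin once daily for 4 days. On day 4 infected skin and heart, liver, spleen, lung, kidney fixed in 4% paraformaldehyde, embedded, sectioned, H&E stained and examined by microscopy; PBS-treated uninfected and vehicle controls.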

By HC50 is commonly meant the concentration that lyses half of the red blood cells. By GI50 is commonly meant the concentration that inhibits growth by half. Broadly, the IC50 is the midpoint of a concentration-inhibition curve. The term MIC denotes the lowest concentration found to suppress growth.

With `CC(C)C[C@H](NC(=O)[C@H](Cc1c[nH]c2ccccc12)NC(=O)c1cc(Cl)ccc1Cl)B(O)O`, the HC50 at 0.25 h in data set [1] is > 500 µM. The GI50 at 24 h in data set [2] was 108 µM. In addition, the Activity in data set [3] is 100%; in [10], “Non-Toxic”; in data set [11], “Non-Toxic”. In addition, the IC50 is 69.6 µM in data set [4] and 3 to 25 µM in [5]. The “growth inhibition (GI)” value in the data set with Staphylococcus aureus [6] is “inactive”. Moreover, the inhibition entry in data set [7] is “Dose-dependent effect”. Moreover, in the data set on Staphylococcus aureus [8], the minimum inhibitory concentration (MIC) fell in the range of 64 to 128 µg/mL (≈ 131 to 261 µM). Also, the inhibition entry with Staphylococcus aureus [9] is “Active”. Moreover, in the data set with Staphylococcus aureus [12], the result was Active.
